Results on one compound are retold here after the M2OR odorant receptor database.

Holding throughout (settings): stereoisomer not certain
For one experiment, the target named is T1, UniProt Q8VGJ5.
T1 sequence (whole entry): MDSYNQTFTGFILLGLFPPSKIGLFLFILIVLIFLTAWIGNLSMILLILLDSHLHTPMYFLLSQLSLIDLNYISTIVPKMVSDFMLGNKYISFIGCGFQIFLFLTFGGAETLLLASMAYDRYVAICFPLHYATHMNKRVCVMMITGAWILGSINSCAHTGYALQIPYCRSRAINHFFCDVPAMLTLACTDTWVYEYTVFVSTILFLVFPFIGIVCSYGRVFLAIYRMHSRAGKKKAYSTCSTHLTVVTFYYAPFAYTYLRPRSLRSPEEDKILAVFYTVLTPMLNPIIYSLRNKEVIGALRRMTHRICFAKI
The method, boiled down:
(§1)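 Whether a receptor–molecule pair is responsive (active) rests on the original authors' judgment that its measured signal was statistically different from baseline. Pairs without that judgment are non-responsive (inactive). Sources used varied assay methods, commonly transient luciferase assays in mammalian cell lines.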

The next experiment concerns the target T2, UniProt Q8VGL0.
T2 sequence (whole entry): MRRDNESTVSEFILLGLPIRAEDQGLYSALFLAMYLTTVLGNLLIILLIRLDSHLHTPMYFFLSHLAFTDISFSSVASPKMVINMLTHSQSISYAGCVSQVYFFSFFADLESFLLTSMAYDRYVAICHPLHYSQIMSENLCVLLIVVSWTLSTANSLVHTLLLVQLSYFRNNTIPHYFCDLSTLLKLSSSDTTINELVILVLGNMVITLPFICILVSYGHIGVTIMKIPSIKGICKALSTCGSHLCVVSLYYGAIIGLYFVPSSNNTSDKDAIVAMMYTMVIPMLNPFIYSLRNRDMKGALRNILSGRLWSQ
The method, boiled down: as §1

For another experiment, the target named is T3, UniProt Q8VGL7.
T3 sequence (whole entry): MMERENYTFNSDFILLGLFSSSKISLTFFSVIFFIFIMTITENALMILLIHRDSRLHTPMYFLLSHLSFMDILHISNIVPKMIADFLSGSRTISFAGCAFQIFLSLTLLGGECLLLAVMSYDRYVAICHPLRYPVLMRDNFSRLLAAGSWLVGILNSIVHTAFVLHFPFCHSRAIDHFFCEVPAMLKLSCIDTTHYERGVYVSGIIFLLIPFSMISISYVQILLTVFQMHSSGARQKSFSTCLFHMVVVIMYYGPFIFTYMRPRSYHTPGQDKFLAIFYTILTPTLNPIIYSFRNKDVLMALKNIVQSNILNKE
The method, boiled down: as §1

The next experiment concerns the target T4, UniProt Q8VGM2.
T4 sequence (whole entry): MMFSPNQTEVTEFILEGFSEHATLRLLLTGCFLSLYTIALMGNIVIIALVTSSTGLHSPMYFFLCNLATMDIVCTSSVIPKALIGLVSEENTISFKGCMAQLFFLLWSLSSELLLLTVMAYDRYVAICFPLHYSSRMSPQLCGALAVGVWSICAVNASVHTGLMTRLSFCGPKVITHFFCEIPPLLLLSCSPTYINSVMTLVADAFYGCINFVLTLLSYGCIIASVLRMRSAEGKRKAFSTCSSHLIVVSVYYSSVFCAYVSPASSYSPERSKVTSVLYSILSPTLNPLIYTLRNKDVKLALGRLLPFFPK
The method, boiled down: as §1

Another experiment addresses T5, UniProt Q8VGP6.
T5 sequence (whole entry): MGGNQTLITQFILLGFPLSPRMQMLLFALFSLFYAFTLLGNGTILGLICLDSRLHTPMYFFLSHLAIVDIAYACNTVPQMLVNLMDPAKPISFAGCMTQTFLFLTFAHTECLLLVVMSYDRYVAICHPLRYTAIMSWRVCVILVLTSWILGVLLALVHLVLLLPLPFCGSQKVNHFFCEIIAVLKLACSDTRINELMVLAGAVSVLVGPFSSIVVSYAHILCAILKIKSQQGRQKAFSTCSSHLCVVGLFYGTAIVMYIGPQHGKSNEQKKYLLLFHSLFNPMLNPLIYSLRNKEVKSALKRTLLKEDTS
The method, boiled down:
as §1

Another experiment concerns the target T6, UniProt Q8VGQ3.
T6 sequence (whole entry): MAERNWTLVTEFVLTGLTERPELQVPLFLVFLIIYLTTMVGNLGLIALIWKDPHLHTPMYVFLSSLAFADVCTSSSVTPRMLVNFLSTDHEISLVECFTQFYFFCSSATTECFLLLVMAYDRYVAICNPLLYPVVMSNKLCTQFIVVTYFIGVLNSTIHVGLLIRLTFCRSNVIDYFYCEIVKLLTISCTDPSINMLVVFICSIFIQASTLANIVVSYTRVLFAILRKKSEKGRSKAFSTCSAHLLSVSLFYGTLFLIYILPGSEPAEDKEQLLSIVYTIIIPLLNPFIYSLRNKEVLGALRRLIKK
The method, boiled down:
as §1

A further experiment concerns the target T7, UniProt Q8VGT4.
T7 sequence (whole entry): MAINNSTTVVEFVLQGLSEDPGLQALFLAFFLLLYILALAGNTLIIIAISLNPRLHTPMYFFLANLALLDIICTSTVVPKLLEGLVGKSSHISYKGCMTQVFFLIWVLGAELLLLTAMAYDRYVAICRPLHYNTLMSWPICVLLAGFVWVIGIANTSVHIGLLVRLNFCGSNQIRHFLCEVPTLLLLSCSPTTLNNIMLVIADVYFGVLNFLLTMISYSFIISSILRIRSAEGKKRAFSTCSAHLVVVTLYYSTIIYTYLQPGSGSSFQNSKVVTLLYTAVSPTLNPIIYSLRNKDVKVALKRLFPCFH
The method, boiled down: as §1

The target of another experiment is T8, UniProt Q8VGV1.
T8 sequence (whole entry): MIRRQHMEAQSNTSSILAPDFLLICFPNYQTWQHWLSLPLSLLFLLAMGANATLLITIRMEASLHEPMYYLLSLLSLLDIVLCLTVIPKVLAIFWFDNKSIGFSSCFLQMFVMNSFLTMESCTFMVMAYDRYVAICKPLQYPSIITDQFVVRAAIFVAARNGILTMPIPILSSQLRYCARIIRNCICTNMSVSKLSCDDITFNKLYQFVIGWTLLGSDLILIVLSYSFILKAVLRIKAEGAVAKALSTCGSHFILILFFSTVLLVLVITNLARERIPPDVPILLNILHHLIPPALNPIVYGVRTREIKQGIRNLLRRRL
The method, boiled down:
as §1

Another experiment concerns the target T9, UniProt Q8VGX5.
T9 sequence (whole entry): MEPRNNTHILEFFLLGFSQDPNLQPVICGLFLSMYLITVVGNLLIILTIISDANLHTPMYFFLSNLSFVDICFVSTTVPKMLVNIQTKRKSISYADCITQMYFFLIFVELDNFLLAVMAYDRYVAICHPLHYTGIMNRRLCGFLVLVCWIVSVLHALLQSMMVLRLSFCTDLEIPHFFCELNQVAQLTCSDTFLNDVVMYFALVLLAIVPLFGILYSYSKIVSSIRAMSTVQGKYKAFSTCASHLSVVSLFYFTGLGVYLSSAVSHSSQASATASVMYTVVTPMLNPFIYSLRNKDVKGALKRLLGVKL
The method, boiled down: as §1

In a further experiment the target is T10, UniProt Q8VGX8.
T10 sequence (whole entry): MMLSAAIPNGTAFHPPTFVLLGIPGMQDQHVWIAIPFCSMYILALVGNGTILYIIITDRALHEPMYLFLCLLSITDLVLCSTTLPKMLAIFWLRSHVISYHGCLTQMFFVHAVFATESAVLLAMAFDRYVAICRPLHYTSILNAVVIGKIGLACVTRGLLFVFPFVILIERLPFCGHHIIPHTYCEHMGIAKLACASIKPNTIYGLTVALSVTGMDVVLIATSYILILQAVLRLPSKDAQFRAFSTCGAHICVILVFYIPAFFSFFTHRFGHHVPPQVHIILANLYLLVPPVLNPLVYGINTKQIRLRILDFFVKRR
The method, boiled down: as §1

In another experiment the target is T11, UniProt Q8VGY6.
T11 sequence (whole entry): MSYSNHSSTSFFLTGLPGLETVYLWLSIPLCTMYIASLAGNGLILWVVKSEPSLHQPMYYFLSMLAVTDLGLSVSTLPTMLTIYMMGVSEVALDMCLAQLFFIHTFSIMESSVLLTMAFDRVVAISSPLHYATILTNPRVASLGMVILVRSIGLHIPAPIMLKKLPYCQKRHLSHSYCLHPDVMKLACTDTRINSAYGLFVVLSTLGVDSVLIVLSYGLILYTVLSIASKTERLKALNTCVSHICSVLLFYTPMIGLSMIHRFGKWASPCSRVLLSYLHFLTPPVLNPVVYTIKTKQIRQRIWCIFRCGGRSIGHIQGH
The method, boiled down:
as §1

For the next experiment, the target named is T12, UniProt Q8VGZ2.
T12 sequence (whole entry): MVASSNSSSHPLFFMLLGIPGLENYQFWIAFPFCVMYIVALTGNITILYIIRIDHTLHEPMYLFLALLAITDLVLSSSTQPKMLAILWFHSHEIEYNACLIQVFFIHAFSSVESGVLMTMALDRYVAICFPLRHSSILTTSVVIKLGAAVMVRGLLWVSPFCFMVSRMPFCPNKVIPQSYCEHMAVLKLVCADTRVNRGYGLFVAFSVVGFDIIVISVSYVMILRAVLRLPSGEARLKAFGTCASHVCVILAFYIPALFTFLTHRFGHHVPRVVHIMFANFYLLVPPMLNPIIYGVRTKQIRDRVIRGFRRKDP
The method, boiled down:
as §1

For a further experiment, the target named is T13, UniProt Q8VGZ7.
T13 sequence (whole entry): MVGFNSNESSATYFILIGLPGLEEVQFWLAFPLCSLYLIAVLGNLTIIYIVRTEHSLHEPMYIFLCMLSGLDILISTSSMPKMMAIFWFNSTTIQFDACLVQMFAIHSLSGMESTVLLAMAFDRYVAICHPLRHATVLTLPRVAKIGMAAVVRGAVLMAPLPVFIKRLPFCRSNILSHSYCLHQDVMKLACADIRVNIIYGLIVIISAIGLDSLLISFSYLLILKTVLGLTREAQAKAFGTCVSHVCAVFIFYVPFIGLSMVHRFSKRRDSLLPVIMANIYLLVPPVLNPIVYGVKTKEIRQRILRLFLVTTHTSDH
The method, boiled down: as §1

The target in another experiment is T14, UniProt Q8VH10.
T14 sequence (whole entry): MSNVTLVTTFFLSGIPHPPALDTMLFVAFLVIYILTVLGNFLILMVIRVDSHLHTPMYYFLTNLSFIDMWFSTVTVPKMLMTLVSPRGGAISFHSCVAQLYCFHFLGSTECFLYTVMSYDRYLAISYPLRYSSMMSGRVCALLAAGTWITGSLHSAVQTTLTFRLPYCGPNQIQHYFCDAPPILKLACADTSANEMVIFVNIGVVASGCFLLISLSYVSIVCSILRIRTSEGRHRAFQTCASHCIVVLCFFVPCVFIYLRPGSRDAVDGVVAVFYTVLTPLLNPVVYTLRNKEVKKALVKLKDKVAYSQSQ
The method, boiled down:
as §1

The target in another experiment is T15, UniProt Q8VH20.
T15 sequence (whole entry): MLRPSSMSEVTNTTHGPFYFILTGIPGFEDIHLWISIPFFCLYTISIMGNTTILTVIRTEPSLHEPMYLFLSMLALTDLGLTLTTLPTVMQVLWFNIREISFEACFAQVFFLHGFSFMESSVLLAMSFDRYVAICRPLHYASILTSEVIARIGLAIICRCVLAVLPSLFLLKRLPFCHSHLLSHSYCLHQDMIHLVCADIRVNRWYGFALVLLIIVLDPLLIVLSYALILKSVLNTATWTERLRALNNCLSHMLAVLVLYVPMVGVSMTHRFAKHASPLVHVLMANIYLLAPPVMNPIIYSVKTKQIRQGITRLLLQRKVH
The method, boiled down: as §1
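Note: active if original authors judged signal statistically different from baseline.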

For the compound `CCC1CCC(=O)O1` (stereo not given), the “odorant receptor agonist call” value with UniProt Q8VGJ5 was “active”. The “odorant receptor agonist call” value with UniProt Q8VGL0, with UniProt Q8VGL7, with UniProt Q8VGM2, with UniProt Q8VGP6, in the experiment with UniProt Q8VGQ3 and with UniProt Q8VGT4 was “inactive” in each case. The “odorant receptor agonist call” value with UniProt Q8VGV1, in the experiment with UniProt Q8VGX5, in the experiment with UniProt Q8VGX8, in the experiment with UniProt Q8VGY6, with UniProt Q8VGZ2 and in the experiment with UniProt Q8VGZ7 was “inactive” in each case. For the same compound, the “odorant receptor agonist call” value in the experiment with UniProt Q8VH10 and in the experiment with UniProt Q8VH20 was “inactive” each time.
